For 13 compounds, IC50 and Activity results are on record in ChEMBL document CHEMBL1143148, “Influence of heterocyclic and oxime-containing farnesol analogs on quorum sensing and pathogenicity in Candida albicans” (Bioorg Med Chem, 2008).

Data set [1] concerns Candida albicans. The data set can be described thus: Effect on quorum sensing in Candida albicans assessed as inhibition of germ tube formation. Format: functional, organism-based. The procedure, abridged:
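Undifferentiated C. albicans cells inoculated to a final 1–2 × 10⁷ cells/ml in 2.5 mM N-acetyl glucosamine buffered to pH 7. Incubated 4 h at 37 °C with shaking at 200 rpm. Percentage of cells forming germ tubes then scored and inhibition relative to untreated cells taken. Triplicate readings.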

Data set [2] has as its system Candida albicans. The data set can be described thus: Effect on rate of cell growth in Candida albicans at > 100 uM. Format: functional, organism-based.
A further data set has as its system Mus musculus. The data set can be described thus: Toxicity against ip dosed mouse after 14 days. Format: organism-based. As to conditions: in vivo, 336 h.
Data set [3] has as its system Candida albicans. The data set can be described thus: Enhancement of pathogen virulence in Candida albicans A72 infected mouse model of disseminated candidiasis assessed as mortality at 20 mM, ip after 60 hrs of infection relative to control. Format: functional, organism-based. In short, it runs like this: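 Mice inoculated by tail vein with C. albicans A72 at 5 · 10⁶ or 2 · 10⁶ cells, 45 mice per inoculum, split into 3 groups of 15. Each group received IP 1 ml of either 0.5% Tween 80 in saline (control) or a 20 mM analog solution in 0.5% Tween 80 in sterile nonpyrogenic saline. Mortality was followed over time.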

In data set [4] the test system is Candida albicans. The data set is described as follows: Protection against Candida albicans A72 infected mouse model of disseminated candidiasis assessed as mortality at 20 mM, ip. The data set is classed as functional, organism-based. The procedure, abridged:
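Mice inoculated by tail vein with C. albicans A72 at 5 × 10⁶ or 2 × 10⁶ cells, 15 per group. Each got 1 ml IP of a 20 mM analog solution in 0.5% Tween 80 in saline, or a vehicle control injection. Mortality followed over time.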

pIC50: −log10 of the molar value. Active and inactive are the calls of the source. The calls are words filed in the database; no cut-off is given here.

As to `CC(C)=CCC/C(C)=C/CSc1c[nH]nn1`, in the data set on Candida albicans [1], the pIC50 (in general, the negative decadic logarithm of the IC50, by convention in mol/L) is 5.52.
Turning to `CC(C)=C/C=C/C(C)=C/C=C/C(C)=C/C=N/O`, the pIC50 in the data set with Candida albicans [1] was 5.00. In addition, the result in the data set on Candida albicans [2] was inactive.
With `CC(C)=CCC/C(C)=C/CSc1ncc[nH]1`, in the data set on Candida albicans [1], the pIC50 is under 4.30.
For the compound `CC(C)=CCC/C(C)=C/CCc1nnn[nH]1`, the Activity result with Mus musculus is given as “Non-toxic”. Besides, the pIC50 in the data set with Candida albicans [1] was 5.15. Further, the result in the data set on Candida albicans [3] was Active. For the same compound, the outcome in the data set with Candida albicans [2] and with Candida albicans [4] was inactive.
`CC(C)=CCC/C(C)=C/CSc1nc[nH]n1`: the Activity result in the data set on Mus musculus is “Non-toxic”. The pIC50 in the data set with Candida albicans [1] is 6.00. The outcome in the data set with Candida albicans [4] was inactive.
As for `CC(C)=CCC/C(C)=C/CC/C(C)=C/CO` [FARNESOL], the Activity result in the data set with Mus musculus is “Non-toxic”. Besides, the pIC50 with Candida albicans [1] is 6.00. Also, the outcome in the data set on Candida albicans [2] was inactive.
As to `CC(C)=CCC/C(C)=C/CCc1c[nH]nn1`, the pIC50 with Candida albicans [1] was 6.00.
In the case of `CO/N=C/C=C(\C)CC/C=C(\C)CCC=C(C)C`, the pIC50 in the data set on Candida albicans [1] is at most 4.00. In the data set on Candida albicans [2], the outcome was inactive.
The like results for `C(=C\c1nn[nH]n1)/c1ccccc1` were, in that order, 5.00 and “inactive”.
Consider `CC(C)=CCC/C(C)=C/CSc1nn[nH]n1`, for which, in the data set with Candida albicans [1], the pIC50 was under 4.30.
For `CC(C)=CCC/C(C)=C/CC/C(C)=C/C=N/O`, the Activity entry with Mus musculus is “Toxic”. The pIC50 in the data set with Candida albicans [1] is 5.30. For the same compound, the result with Candida albicans [2] was inactive.
For `CCCCCCCCCc1nnn[nH]1`, the Activity result in the data set on Mus musculus was “Non-toxic”. In the data set on Candida albicans [1], the pIC50 was 5.52. Besides, in the data set on Candida albicans [2], the result was inactive.
Take `CC(C)=CCC/C(C)=C/Cc1nnn[nH]1`: the pIC50 in the data set with Candida albicans [1] was under 4.30. Moreover, the outcome in the data set on Candida albicans [2] was inactive.
